Laboratory results from the RNAGym collection of RNA variant scans (doi:10.1126/science.aae0568).
Fewer inactive variants are shown than the library holds.

B1: tRNA (parent)
chain: GUUCCGUUGGCGUAAUGGUAACGCGUCUCCCUCCUAAGGAGAAGACUGCGGGUUCGAGUCCCGUACGGAACG

Variants of: B1
Experiment: yeast fitness relative to wild type (ratio to wild type); higher = fitter; tRNA-Arg(CCU), competitive growth, 37 C, YPD
Procedure, shortened: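 A pool of Saccharomyces cerevisiae strains, each with a tRNA-Arg(CCU) gene variant at the native genomic locus, was competed in YPD at 37°C for 24 hours across six parallel replicates. The variants had been chemically synthesised at a 3% per-site mutation rate over 69 sites, and gene amplicons before and after competition were read by 100-nucleotide paired-end sequencing. Darwinian fitness relative to wild type rested on changes in genotype frequencies. Genotypes required ≥ 100 starting reads, and estimates < 0.5 were set to 0.5.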

Compared with GUUACGUUGGCGUAAUGGUACUGCGUCUCCCUCCUAAGGAGAAGACUGCCGGUUCGAGUCCCGUACGGAACG [C4A A21C C22U G50C], GUUACGUUGGCGUAAUGGUACUGCGUCUCCCUCCUAAGGAGAAGACUGCCGGUUCGAGUCCCGUACGGAUCG [C4A A21C C22U G50C A70U] is higher in yeast fitness: 0.617 for the first, 0.73 for the second.

Going from GUUACGUUGGCGUAAUGGUACUGCGUCUCCCUCCUAAGGAGAAGACUGCCAGUUCGAGUCCCGUACGGAUCG [C4A A21C C22U G50C G51A A70U] to GUUACGUUGGCGUAAUGGUACUGCGUCUCCCUCCCAAGGAGAAGACUGCCGGUUCGAGUCCCGUACGGAUCG [C4A A21C C22U U35C G50C A70U], the yeast fitness rises from 0.559 to 0.563.

First: GUUACGUUGGCGUAAUGGUAGCGCGUCUCCCUCCUAAGGAGAAGACUGCGGGUUCGAGUCCCGUACGGAACG [C4A A21G]
Second: GUUACGUUGGCGUAAUGGUAGCGCGUCUCCCUCCUAAGGAGAAGUCUGCGGGUUCGAGUCCCGUACGGUACG [C4A A21G A45U A69U]
The yeast fitness of the first is higher: 0.974 for the first, 0.655 for the second.

First: GUUACGUUGGCGUAAUGGUAGCGCGUCUCCCUCCUAAGGAGAAGACUGCGGGUUCGAGUCCCGUUCGGAACG [C4A A21G A65U]
Second: GUUACGUUGGCGUAAUGGUAGCGCGUCUCCCUCCUAAGGAGAAGACUGCGGGUUCGAGUCCCGUACGAAACG [C4A A21G G68A]
The yeast fitness of the first is lower: 0.668 for the first, 0.7 for the second.

GUUACGUUGGCGUAAUGGUAUCGCGUCUCCCUCCUAAGGAGAGGACUGCGGGUUCGAGUCCAGUACGGAACG [C4A A21U A43G C62A] and GUUACGUUGGCGUAAUGGUAUCGCGUAUCCCUCCUAAGGACAAGACUGCGGGUUCGAGUCCCGUACGGAACG [C4A A21U C27A G41C] cannot be ordered by yeast fitness: no more than 0.5 for the first, no more than 0.5 for the second.

Going from GUUACGUUGGCGUAAUGGUAUCGCGUAUCCCUCCUAAGGACAAGACUGCGGGUUCGAGUCCCGUACGGAGCG [C4A A21U C27A G41C A70G] to GUUACGUUGGCGUAAUGGUAUCGCGUCUCCCUCCUAAGGAGAAGAAUGCGGGUUCGAGUCCCGUACGGAACG [C4A A21U C46A], the yeast fitness rises from no more than 0.5 to 0.58.

Compared with GUUACGUUGGCGUAAUGGUAUCGCGUCUCCCUCCUAAGGAGAAGACGGCGGGUUCGAGUCCCGUACGGAACG [C4A A21U U47G], GUUACGUUGGCGUAAUGGUAACGCGUCUCCCUCCUCAGGAGGAGACUGCGGGUUCGAGUCCCGUACGGAACG [C4A A36C A42G] is lower in yeast fitness: 0.535 for the first, no more than 0.5 for the second.

Compared with GUUACGUUGGCGUAAUGGUAACGCGUCUCCCUCCUGAGGGGAAGACUGCGGGUUCGAGUCCCGUAUGGAACG [C4A A36G A40G C66U], GUUACGUUGGCGUAAUGGUAACGCGUCUCCCUCCUGAGGAGAAGAGUGCGGGUUCGCGUCCCGUACGGAACG [C4A A36G C46G A57C] is lower in yeast fitness: 0.624 for the first, no more than 0.5 for the second.

Going from GUUACGUUGGCGUAAUGGUAACGCGUCUCCCUCCUGAGGAGAAGACUGCGCGUUCGAGUCCCGUUCGGAACG [C4A A36G G51C A65U] to GUUACGUUGGCGUAAUGGUAACGCGUCUCCCUCCUUCGGAGAAGACCGCGGGUUCGAGUCCCGUACGGAUCG [C4A A36U A37C U47C A70U], the yeast fitness rises from no more than 0.5 to 0.55.

Compared with GUUACGUUGGCGUAAUGGUAACGCGUCUCCCUCCUUAGGAGAAGACUGCAGGUUCGAGUCUCGUACGGAACG [C4A A36U G50A C61U], GUUACGUUGGCGUAAUGGUAACGCGUCUCCCUCCUACGGAGCAGACUGCGGGUUCGAGUCCCGUACGGAACG [C4A A37C A42C] is higher in yeast fitness: no more than 0.5 for the first, 0.506 for the second.

Going from GUUACGUUGGCGUAAUGGUAACGCGUCUCCCUCCUACGGAGAAGACUGCGGGUUCGAGUCCCGUACGGAUCG [C4A A37C A70U] to GUUACGUUGGCGUAAUGGUAACGCGUCUCCCUCCUACGGAGAAGACUGCGGGUUCAAGUCCCGUACGUAACG [C4A A37C G56A G68U], the yeast fitness rises from no more than 0.5 to 0.699.

First: GUUACGUUGGCGUAAUGGUAACGCGUCUCCCUCCUAGGGAGAAGACUGCGGGUUCGAGUCCCGUACGGAACG [C4A A37G]
Second: GUUACGUUGGCGUAAUGGUAACGCGUCUCCCUCCUAGGGAGAAGCCUGCGGGUUCGAGUCCCGUAGGGAACG [C4A A37G A45C C66G]
The yeast fitness of the first is higher: 0.754 for the first, no more than 0.5 for the second.

Going from GUUACGUUGGCGUAAUGGUAACGCGUCUCCCUCCUAGGGAGAAGACUGCGGGUUCGAGUCCCCUACGGAACG [C4A A37G G63C] to GUUACGUUGGCGUAAUGGUAACGCGUCUCCCUCCUAUGGAGAAGACUGCGGGUUCGAGUCCCGUACGGAACG [C4A A37U], the yeast fitness rises from 0.552 to 0.795.

Going from GUUACGUUGGCGUAAUGGUAACGCGUCUCCCUCCUAUGGAGAGGACUGCGGGUUCGACUGCCGUACGGAACG [C4A A37U A43G G58C C60G] to GUUACGUUGGCGUAAUGGUAACGCGUCUCCCUCCUAUGGAGAAGACUGCGAGUUCGAGUCCCGUACGGAACG [C4A A37U G51A], the yeast fitness falls from 0.654 to no more than 0.5.

Going from GUUACGUUGGCGUAAUGGUAACGCGUCUCCCUCCUAAGGGGAAGACUGCGGGUUCGAGUCCCGUACGGAACG [C4A A40G] to GUUACGUUGGCGUAAUGGUAACGCGUCUCCCUCCUAAGGUGGAGACUGCGGGUUGGAGUCCCGUACGGAACG [C4A A40U A42G C55G], the yeast fitness falls from 0.828 to no more than 0.5.

First: GUUACGUUGGCGUAAUGGUAACGCGUCUCCCUCCUAAGGUGAGGACUGCGGGUUCGAGUCCCGUUCGGAACG [C4A A40U A43G A65U]
Second: GUUACGUUGGCGUAAUGGUAACGCGUCUCCCUCCUAAGGUGAAGACUGCGGCUUCGAGUGCCGUACGGAACG [C4A A40U G52C C60G]
The yeast fitness of the first is lower: no more than 0.5 for the first, 0.552 for the second.

Going from GUUACGUUGGCGUAAUGGUAACGCGUCUCCCUCCUAAGGUGAAGACUGCGGCUUCGAGUGCCGUACGGCACG [C4A A40U G52C C60G A69C] to GUUACGUUGGCGUAAUGGUAACGCGUCUCCCUCCUAAGGAGCAGACUGCGGGUUCGAGUCCCGUACGGAACG [C4A A42C], the yeast fitness rises from 0.55 to 0.794.

Going from GUUACGUUGGCGUAAUGGUAACGCGUCUCCCUCCUAAGGAGCAGACUGCGGGUUCGAGUCCCGUAGGCAACG [C4A A42C C66G G68C] to GUUACGUUGGCGUAAUGGUAACGCGUCUCCCUCCUAAGGAGGAGACUGCGGGUUCGAGUCCCGUACGGAACG [C4A A42G], the yeast fitness rises from no more than 0.5 to 0.991.

GUUACGUUGGCGUAAUGGUAACGCGUCUCCCUCCUAAGGAGGAGCCUGCGGGUUCGAGUCCCGUACGGAACG [C4A A42G A45C] and GUUACGUUGGCGUAAUGGUAACGCGUCUCCCUCCUAAGGAGGAGACUGCGGGUUCGAGUCCCGAACGGAACG [C4A A42G U64A] cannot be ordered by yeast fitness: no more than 0.5 for the first, no more than 0.5 for the second.
